Measurements as given in ChEMBL document CHEMBL5357049, “Discovery of new dibenzodiazepine derivatives as antibacterials against intracellular bacteria” (RSC Med Chem, 2024).
Activity calls are given as the source filed them. The rule behind the calls is not given here.

What was measured:
Salmonella typhimurium [1] = experiment: Antibacterial activity against Salmonella typhimurium ATCC14028 infected in mouse RAW264.7 cells assessed as reduction in intracellular bacterial growth incubated for 24 hrs in presence of gentamicin by CMFDA and DAPI staining based high-content screening method; type: functional, organism-based, Salmonella enterica subsp. enterica serovar Typhimurium; settings: Salmonella enterica, ATCC14028, RAW264.7, 24 h
How it was run: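 RAW264.7 seeded at 10^4 cells/well for 20 h, then infected at MOI 50 with RFP-expressing ATCC14028 (subcultured 2 h, OD600 0.6 ≈ 1.5×10^8 CFU/mL). After 1 h infection: 100 µg/mL gentamicin 1 h, then compound with 20 µg/mL gentamicin for 24 h. Stained with 2.5 µM CMFDA, fixed in 3.7% formaldehyde, DAPI nuclei; nuclei and intracellular bacteria counted by imaging, 10× objective.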

[2] = Cytotoxicity against mouse RAW264.7 cells assessed as reduction in cell viability incubated for 24 hrs by MTT assay; type: toxicity, cell-based
How it was run: (§1)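 Cells seeded at 10^5 cells/mL, grown 20 h at 37°C, 5% CO2, then exposed to compound for 24 h. Medium replaced with 0.5 mg/mL MTT for 1 h, formazan dissolved in DMSO, absorbance read at 570 nm; CC50 calculated. HT-29 and HCT-116 kept in McCoy's 5A with 10% FBS, THP-1 in RPMI 1640 with 10% FBS, others in DMEM with 10% FBS.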

[3] = Selectivity ratio of CC50 for cytotoxicity against mouse RAW264.7 cells to EC50 for antibacterial activity against Salmonella typhimurium ATCC14028 infected in mouse RAW264.7 cells; type: toxicity, cell-based; settings: read-out: Ratio CC50/EC50
Salmonella typhimurium [4] = experiment: Antibacterial activity against Salmonella typhimurium ATCC14028 infected in mouse RAW264.7 cells assessed as reduction in intracellular bacterial growth incubated for 24 hrs in presence of gentamicin by CFU assay; type: functional, organism-based, Salmonella enterica subsp. enterica serovar Typhimurium; settings: Salmonella enterica, ATCC14028, RAW264.7, 24 h
How it was run: (§2)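 RAW264.7 cells in DMEM + 10% FBS, seeded at 3×10^5 per well for 20 h. Bacteria were grown in LB for 16–18 h, subcultured 1:100 for 2 h, and brought to OD600 0.6 in PBS. After 1 h infection, cells got 100 µg/mL gentamicin for 1 h, then compound for 24 h with 20 µg/mL gentamicin.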

[5] = Cytotoxicity against mouse RAW264.7 cells assessed as reduction in cell viability incubated for 24 hrs by CMFDA and DAPI staining based high-content screening method; type: toxicity
RAW264.7 = experiment: Cytotoxicity against mouse RAW264.7 cells assessed as reduction in cell viability at 60 uM incubated for 24 hrs by MTT assay; type: toxicity, cell-based; settings: raw264.7, 24 h
Salmonella typhimurium [6] = experiment: Antibacterial activity against Salmonella typhimurium ATCC14028 assessed as reduction in bacterial growth upto 64 uM incubated for 24 hrs by SpectraMax microplate reader analysis; type: functional, organism-based; settings: Salmonella enterica subsp. enterica serovar Typhimurium
How it was run: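 Overnight LB culture inoculated at 5×10^5 CFU/mL final into CAMHB or into DMEM with 10% FBS. Exposed to a range of concentrations at 37°C; growth followed by absorbance at 600 nm at set times over 24 h.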

[7] = molecular target: D(2) dopamine receptor (Homo sapiens) (UniProt P14416); experiment: Displacement of [3H]-labelled spiperone human recombinant D2 receptor expressed in CHO cells at 0.1 to 1 uM incubated for 2 hrs; type: cell-based; settings: dose 0.1-1 µM
D(2) dopamine receptor (Homo sapiens), sequence (P14416 whole entry): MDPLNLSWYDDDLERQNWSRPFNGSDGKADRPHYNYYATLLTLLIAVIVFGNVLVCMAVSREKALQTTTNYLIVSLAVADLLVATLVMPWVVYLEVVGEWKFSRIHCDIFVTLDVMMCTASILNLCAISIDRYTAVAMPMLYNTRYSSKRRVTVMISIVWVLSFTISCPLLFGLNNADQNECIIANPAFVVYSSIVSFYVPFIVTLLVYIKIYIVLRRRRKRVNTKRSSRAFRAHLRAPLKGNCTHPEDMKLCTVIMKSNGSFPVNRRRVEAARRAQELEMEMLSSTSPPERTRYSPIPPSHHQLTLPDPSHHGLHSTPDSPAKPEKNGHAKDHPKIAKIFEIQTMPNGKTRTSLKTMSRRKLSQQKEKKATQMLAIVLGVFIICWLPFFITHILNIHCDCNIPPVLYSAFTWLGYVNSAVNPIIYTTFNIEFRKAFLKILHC
How it was run: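 Contract radioligand binding: 20 µg human recombinant D2R from CHO cells incubated with [3H]spiperone, then compound added; pH 7.4 Tris-HCl, 2 h at 25°C.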

THP-1 [8] = experiment: Cytotoxicity against macrophage-like human THP-1 cells assessed as reduction in cell viability incubated for 24 hrs in presence of gentamicin by MTT assay; type: functional
How it was run: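 THP-1 differentiated to macrophages with 100 ng/mL PMA for 72 h, then seeded at 10^5 cells/mL and grown 20 h. Compound added for 24 h; 0.5 mg/mL MTT for 1 h, formazan dissolved in DMSO, absorbance at 570 nm; CC50 calculated.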

THP-1 [9] = experiment: Cytotoxicity against monocytic human THP-1 cells assessed as reduction in cell viability incubated for 24 hrs in presence of gentamicin by MTT assay; type: functional; how it was run: as §1
HT-29 = experiment: Cytotoxicity against human HT-29 cells assessed as reduction in cell viability incubated for 24 hrs in presence of gentamicin by MTT assay; type: functional; how it was run: as §1
HCT-116 = experiment: Cytotoxicity against human HCT-116 cells assessed as reduction in cell viability incubated for 24 hrs in presence of gentamicin by MTT assay; type: functional; how it was run: as §1
[10] = Cytotoxicity against human Intestine 407 cells assessed as reduction in cell viability incubated for 24 hrs in presence of gentamicin by MTT assay; type: functional; how it was run: as §1
J774.1 = experiment: Cytotoxicity against mouse J774.1 cells assessed as reduction in cell viability incubated for 24 hrs in presence of gentamicin by MTT assay; type: functional; how it was run: as §1
Salmonella typhimurium [11] = experiment: Antibacterial activity against Salmonella typhimurium ATCC14028 infected in mouse J774.1 cells assessed as reduction in intracellular bacterial growth incubated for 24 hrs in presence of gentamicin by CFU assay; type: functional, organism-based, Salmonella enterica subsp. enterica serovar Typhimurium; settings: Salmonella enterica, ATCC14028, J774.1, 24 h
How it was run: (§3)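 Host cells: HCT-116 and HT-29 in McCoy's 5A + 10% FBS; INT-407 and J774.1 in DMEM + 10% FBS. Bacteria were LB-grown, subcultured 2 h, and set to OD600 0.6. After 1 h infection, cells got 100 µg/mL gentamicin for 1 h, then compound for 24 h with 20 µg/mL gentamicin. Lysis was 0.1% Triton X-100, then plating and overnight colony counts; EC50 calculated.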

Salmonella typhimurium [12] = experiment: Antibacterial activity against Salmonella typhimurium ATCC14028 infected in macrophage-like human THP-1 cells assessed as reduction in intracellular bacterial growth incubated for 24 hrs in presence of gentamicin by CFU assay; type: functional, organism-based, Salmonella enterica subsp. enterica serovar Typhimurium; settings: Salmonella enterica, ATCC14028, THP-1, 24 h
How it was run: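 THP-1 cells in RPMI 1640 + 10% FBS, differentiated with 100 ng/mL PMA for 72 h. Cells were infected 1 h with LB-grown bacteria adjusted to OD600 0.6, given 100 µg/mL gentamicin for 1 h, then compound for 24 h in 20 µg/mL gentamicin.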

Salmonella typhimurium [13] = experiment: Antibacterial activity against Salmonella typhimurium ATCC14028 infected in monocytic human THP-1 cells assessed as reduction in intracellular bacterial growth incubated for 24 hrs in presence of gentamicin by CFU assay; type: functional, organism-based, Salmonella enterica subsp. enterica serovar Typhimurium; settings: Salmonella enterica, ATCC14028, THP-1, 24 h
How it was run: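 Undifferentiated THP-1 cells in RPMI 1640 + 10% FBS. Cells were infected 1 h with LB-grown bacteria at OD600 0.6, given 100 µg/mL gentamicin for 1 h, then compound for 24 h with 20 µg/mL gentamicin.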

Salmonella typhimurium [14] = experiment: Antibacterial activity against Salmonella typhimurium ATCC14028 infected in human HT-29 cells assessed as reduction in intracellular bacterial growth incubated for 24 hrs in presence of gentamicin by CFU assay; type: functional, organism-based, Salmonella enterica subsp. enterica serovar Typhimurium; settings: Salmonella enterica, ATCC14028, HT-29, 24 h; how it was run: as §3
Salmonella typhimurium [15] = experiment: Antibacterial activity against Salmonella typhimurium ATCC14028 infected in human HCT-116 cells assessed as reduction in intracellular bacterial growth incubated for 24 hrs in presence of gentamicin by CFU assay; type: functional, organism-based, Salmonella enterica subsp. enterica serovar Typhimurium; settings: Salmonella enterica, ATCC14028, HCT-116, 24 h; how it was run: as §3
Salmonella typhimurium [16] = experiment: Antibacterial activity against Salmonella typhimurium ATCC14028 infected in human Intestine 407 cells assessed as reduction in intracellular bacterial growth incubated for 24 hrs in presence of gentamicin by CFU assay; type: functional, organism-based, Salmonella enterica subsp. enterica serovar Typhimurium; settings: Salmonella enterica, ATCC14028, Intestine 407, 24 h; how it was run: as §3
Salmonella typhimurium [17] = experiment: Antibacterial activity against ACSSuT-resistant Salmonella typhimurium NL10 infected in mouse RAW264.7 cells assessed as reduction in intracellular bacterial growth incubated for 24 hrs in presence of gentamicin by CFU assay; type: functional, organism-based, Salmonella enterica subsp. enterica serovar Typhimurium; settings: Salmonella enterica, NL10, RAW264.7, 24 h; how it was run: as §2
Listeria monocytogenes = experiment: Antibacterial activity against Listeria monocytogenes infected in mouse RAW264.7 cells assessed as reduction in intracellular bacterial growth incubated for 24 hrs in presence of gentamicin by CFU assay; type: functional, organism-based; settings: RAW264.7, 24 h
How it was run: (§4)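 Clinical isolate grown overnight (16-18 h) in BHI at 37°C with shaking, subcultured 1:100 for 2 h, pelleted, resuspended in PBS to OD600 0.6. RAW264.7 infected for 1 h, then 100 µg/mL gentamicin 1 h, then compound in medium with 20 µg/mL gentamicin for 24 h. Cells lysed in 0.1% Triton X-100, lysates serially diluted and plated, colonies counted after overnight growth; EC50 calculated.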

Yersinia enterocolitica = experiment: Antibacterial activity against Yersinia enterocolitica infected in mouse RAW264.7 cells assessed as reduction in intracellular bacterial growth incubated for 24 hrs in presence of gentamicin by CFU assay; type: functional, organism-based; settings: RAW264.7, 24 h; how it was run: as §4
Salmonella Typhi = experiment: Antibacterial activity against Salmonella Typhi Ty2 infected in mouse RAW264.7 cells assessed as reduction in intracellular bacterial growth incubated for 24 hrs in presence of gentamicin by CFU assay; settings: Salmonella enterica, Ty2, RAW264.7, 24 h
Salmonella typhimurium [18] = experiment: Antibacterial activity against Salmonella typhimurium CGC18 infected in mouse RAW264.7 cells assessed as reduction in intracellular bacterial growth incubated for 24 hrs in presence of gentamicin by CFU assay; settings: Salmonella enterica, CGC18, RAW264.7, 24 h

`CN(C)CCNC1=Nc2ccccc2Nc2ccccc21` gave an EC50 (Salmonella typhimurium [1]) of 15.2 µM, a CC50 at 24 h [2] of 299 µM and a selectivity ratio [3] of 19.7.

Molecule `CN1CCN(C2=Nc3ccccc3Oc3ccc(Cl)cc32)CC1` [LOXAPINE] has an EC50 (Salmonella typhimurium [1]) of 5.77 µM, a CC50 at 24 h [2] of 110 µM and a selectivity ratio [3] of 19.1.

Work on `Clc1ccc2c(c1)C(NCCCN1CCCC1)=Nc1cccnc1N2` yielded an EC50 (Salmonella typhimurium [1]) of 4.24 µM, a CC50 at 24 h [2] of 101 µM and a selectivity ratio [3] of 23.8.

`Cc1cc2c(s1)Nc1ccccc1N=C2NCCN1CCNCC1` gave an EC50 (Salmonella typhimurium [1]) of 4.17 µM, a CC50 at 24 h [2] of 103 µM and a selectivity ratio [3] of 24.6.

`Cc1cc2c(s1)Nc1ccccc1N=C2N1CCN(C)CC1` [OLANZAPINE] showed an EC50 (Salmonella typhimurium [1]) of 5.4 µM, a CC50 at 24 h [2] of 198 µM and a selectivity ratio [3] of 36.7.

With `Clc1ccc2c(c1)C(NCCN1CCNCC1)=Nc1ccccc1O2` the EC50 (Salmonella typhimurium [1]) was 0.3 µM, the CC50 at 24 h [2] was 22.5 µM and the selectivity ratio [3] was 75.

In the case of `Clc1ccc2c(c1)C(NCCN1CCCCC1)=Nc1cccnc1N2`, the EC50 (Salmonella typhimurium [1]) is reported as 5.67 µM, the CC50 at 24 h [2] is reported as 61.9 µM and the selectivity ratio [3] is reported as 10.9.

`c1ccc2c(c1)N=C(NCCCN1CCCC1)c1ccccc1N2` showed an EC50 (Salmonella typhimurium [1]) of 0.4 µM, a CC50 at 24 h [2] of 109 µM and a selectivity ratio [3] of 272. The EC50 (Salmonella typhimurium [4]) was 0.38 µM, the CC50 at 24 h [5] was 92.5 µM and the Activity (RAW264.7) was “Non-Toxic”. For the same molecule, the Activity (Salmonella typhimurium [6]) was “inactive”, the Activity [7] was “inactive” and the CC50 (THP-1 [8]) was 134 µM. The CC50 (THP-1 [9]) was 153 µM, the CC50 (HT-29) was > 180 µM and the CC50 (HCT-116) was > 180 µM. For the same molecule, the CC50 [10] was > 180 µM, the CC50 (J774.1) was 86.8 µM and the EC50 (Salmonella typhimurium [11]) was 0.42 µM. It also gave an EC50 (Salmonella typhimurium [12]) of 0.52 µM, an EC50 (Salmonella typhimurium [13]) of 1.02 µM and an EC50 (Salmonella typhimurium [14]) of 5.97 µM. For the same molecule, the EC50 (Salmonella typhimurium [15]) was 2.85 µM, the EC50 (Salmonella typhimurium [16]) was 2.49 µM and the EC50 (Salmonella typhimurium [17]) was 2.28 µM. For the same molecule, the EC50 (Listeria monocytogenes) was 0.6 µM, the EC50 (Yersinia enterocolitica) was 0.93 µM and the EC50 (Salmonella Typhi) was 0.55 µM. For the same molecule, the EC50 (Salmonella typhimurium [18]) was 1.27 µM.
